Published values gathered from unrelated publications.
Compare with care: the assays were run in different laboratories.
RET: Proto-oncogene tyrosine-protein kinase receptor Ret (RET, Homo sapiens, UniProt P07949)
RET V804L: Proto-oncogene tyrosine-protein kinase receptor Ret (RET, Homo sapiens, UniProt P07949, V804L)
RET V804M: Proto-oncogene tyrosine-protein kinase receptor Ret (RET, Homo sapiens, UniProt P07949, V804M)
RET M918T: Proto-oncogene tyrosine-protein kinase receptor Ret (RET, Homo sapiens, UniProt P07949, M918T)

Compound | target | observed | technique | tested at | remaining binding [%]
Cc1cnn2ncc(-c3ccnc(N(C)C)n3)c2c1 | RET | binding |  | 1 µM | 69
O=C(NCC1CCOCC1)c1n[nH]cc1NC(=O)c1c(F)cccc1F | RET V804L | binding | competition with immobilised ligand | 1 µM | 100
Nc1cnc(N2CCc3cc(S(=O)(=O)Nc4c(F)cc(Cl)cc4F)cc(N4CCCC4=O)c32)nc1 | RET | cell-free assay | competition with immobilised ligand | 1 µM | 89
CN(c1nccc(-c2cnn3ncccc23)n1)C1CC1 | RET V804L | binding |  | 1 µM | 100
CN1CCN(c2ccc(Nc3nccc(-c4ccccc4)n3)cc2C(F)(F)F)CC1 | RET V804M | binding |  | 10 µM | 48
CC1CCCN1c1nccc(-c2cnn3ncccc23)n1 (centres unmarked) | RET V804L | binding |  | 1 µM | 85
C=CC(=O)N1CCC(C(=O)NCC(=O)N2CCN(c3nc(-c4cnc(N)nc4C(F)F)nc(N4CCOCC4)n3)CC2)CC1 | RET V804L | binding | competition with immobilised ligand | 1 µM | 100
CO[C@@H](C)c1c(Nc2ccc([C@@H](N(C)C(=O)C3CCS(=O)(=O)CC3)C(F)(F)F)cc2)cnc2cc(Cl)nn12 | RET | cell-free assay | competition with immobilised ligand | 1 µM | 91
O=C(c1ccc(Nc2ncc(Cl)c(-c3ccc(Cl)s3)n2)cc1)N1CCC(N2CCCC2)CC1 | RET | binding | competition with immobilised ligand | 1 µM | 15
CNC(=O)c1ccc(Nc2ncc(C(F)(F)F)c(NCc3nccnc3N(C)S(C)(=O)=O)n2)cc1 | RET V804M | cell-free assay | competition with immobilised ligand | 0.1 µM | 30
CN(C)c1nccc(-c2cnc3ncccn23)n1 | RET V804M | binding |  | 1 µM | 93
C[C@@H](c1ccc(-n2cnc3c(N)ncnc32)cc1)N1CCc2nn(C)c(Cc3ccccc3)c2C1=O | RET M918T | binding | competition with immobilised ligand | 0.1 µM | 98
O=C(c1ccc(Nc2nccc(-c3cc4ccccc4s3)n2)cc1)N1CCC(N2CCCC2)CC1 | RET V804M | binding | competition with immobilised ligand | 1 µM | 99
CN(C(=O)c1ccccc1)c1cc(N(C)c2ccc3c(c2)CCc2ccc(C(=O)NCCN4CCOCC4)cc2C3=O)ccc1F | RET | cell-free assay | competition with immobilised ligand | 1 µM | 95
Nc1ncc2c(n1)-c1c([nH]c3ccc(C#CC4CC4)cc13)CCCC2 | RET | binding | competition with immobilised ligand | 1 µM | 91
O=C(NCCCN1CCOCC1)c1ccc(Nc2ncc(Cl)c(-c3ccc(Cl)s3)n2)cc1 | RET M918T | binding | competition with immobilised ligand | 1 µM | 15
COc1ncc2cc3ccccc3nc2c1C#N | RET V804L | cell-free assay | competition with immobilised ligand | 5 µM | 94
O=C(O)c1cc(-c2ccc(C3CCNCC3)cc2)c2ccc(-c3ccc(C(F)(F)F)cc3)cc2c1 | RET V804M | cell-free assay | competition with immobilised ligand | 1 µM | 100
COc1cnc(Nc2cccc(S(N)(=O)=O)c2)nc1N1CCN(c2ccccc2)C(=O)C1 | RET V804L | binding | competition with immobilised ligand | 1 µM | 98
O=S(=O)(NC1CCC(c2cc(F)ccc2F)(S(=O)(=O)c2ccc(Cl)cc2)CC1)C(F)(F)F (centres unmarked) | RET V804M | cell-free assay | competition with immobilised ligand | 1 µM | 100
C[C@H]1CCN(c2nccc(-c3cnn4ncccc34)n2)C1 | RET M918T | binding |  | 1 µM | 100
O=C(NS(=O)(=O)c1ccc(NCC2CCOCC2)c([N+](=O)[O-])c1)c1ccc(N2CCN(Cc3ccc(C(F)(F)F)cc3-c3ccc(Cl)cc3)CC2)cc1Oc1cnc2[nH]ccc2c1 | RET V804M | cell-free assay | competition with immobilised ligand | 1 µM | 100
N[C@@H]1CCN(c2nccc(-c3cnn4ncccc34)n2)C1 | RET M918T | binding |  | 1 µM | 94
